Published values collected from several papers.
Protocols differ between the studies behind these lines.
Target: SNF-related serine/threonine-protein kinase (SNRK, Homo sapiens, UniProt Q9NRH2)
Sequence (Q9NRH2 1-765, as in one of the studies): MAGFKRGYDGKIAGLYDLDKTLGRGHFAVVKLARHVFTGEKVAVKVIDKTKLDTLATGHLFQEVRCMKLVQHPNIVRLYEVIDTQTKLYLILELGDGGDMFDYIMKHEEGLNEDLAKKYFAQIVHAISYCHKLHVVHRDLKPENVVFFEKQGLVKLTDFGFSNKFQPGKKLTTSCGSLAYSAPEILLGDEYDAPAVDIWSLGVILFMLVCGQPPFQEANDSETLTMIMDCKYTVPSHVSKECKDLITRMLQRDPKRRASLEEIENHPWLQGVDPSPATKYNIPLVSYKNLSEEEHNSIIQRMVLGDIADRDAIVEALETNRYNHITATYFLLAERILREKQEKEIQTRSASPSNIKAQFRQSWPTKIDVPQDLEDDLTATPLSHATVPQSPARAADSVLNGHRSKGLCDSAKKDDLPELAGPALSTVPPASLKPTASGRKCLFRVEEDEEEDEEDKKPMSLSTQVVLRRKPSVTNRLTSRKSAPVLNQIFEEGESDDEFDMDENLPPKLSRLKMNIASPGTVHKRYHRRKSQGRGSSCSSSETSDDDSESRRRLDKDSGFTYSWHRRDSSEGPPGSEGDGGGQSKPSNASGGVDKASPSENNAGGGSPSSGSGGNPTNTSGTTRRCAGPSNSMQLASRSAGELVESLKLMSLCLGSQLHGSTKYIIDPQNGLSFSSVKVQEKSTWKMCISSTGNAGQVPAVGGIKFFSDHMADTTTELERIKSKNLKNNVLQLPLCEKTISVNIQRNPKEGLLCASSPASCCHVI

| SMILES | effect on | technique | tested at | remaining binding [%] |
| --- | --- | --- | --- | --- |
| COc1cnc(Nc2cccc(S(N)(=O)=O)c2)nc1N1CCN(c2ccccc2)C(=O)C1 | binding | competition with immobilised ligand | 1 µM | 85 |
| Cc1noc([C@H]2C[C@@H](c3ccc(C(F)(F)F)cc3)CN(C(=O)N3CCS(=O)(=O)C3)C2)n1 | cell-free assay | competition with immobilised ligand | 1 µM | 100 |
| CN(C)c1nccc(-c2cnc3ncccn23)n1 | binding |  | 1 µM | 91 |
| COc1ncc2cc3ccccc3nc2c1C#N | cell-free assay | competition with immobilised ligand | 5 µM | 100 |
| O=C(Nc1cccnn1)N1CCC(=Cc2cccc(Oc3ccc(C(F)(F)F)cn3)c2)CC1 | cell-free assay | competition with immobilised ligand | 1 µM | 100 |
| O=C(Nc1c[nH]nc1C(=O)NC1CCNCC1)c1cc(F)cc(F)c1 | binding | competition with immobilised ligand | 1 µM | 97 |
| CC(=O)N1CCC(c2ccc(C(=O)NC(=N)N)cc2C(F)(F)F)CC1 | cell-free assay | competition with immobilised ligand | 1 µM | 100 |
| N[C@H]1CCN(c2nccc(-c3cnn4ncccc34)n2)C1 | binding |  | 1 µM | 100 |
| C=CC(=O)N1CCC(C(=O)NCC(=O)N2CCN(c3nc(-c4cnc(N)nc4C(F)F)nc(N4CCOCC4)n3)CC2)CC1 | binding | competition with immobilised ligand | 1 µM | 99 |
| Cc1cnc(Nc2ccc(C(=O)N3CCC(N4CCCC4)CC3)cc2)nc1-c1cc2ccccc2s1 | binding | competition with immobilised ligand | 1 µM | 100 |
| C[C@@H]1CCN(c2nccc(-c3cnn4ncccc34)n2)C1 | binding |  | 1 µM | 92 |
| CN(c1ccnc(CNc2nc(Nc3ccc4c(c3)CC(=O)N4)ncc2C(F)(F)F)n1)S(C)(=O)=O | cell-free assay | competition with immobilised ligand | 1 µM | 85 |
| C[C@@H](c1ccc(-n2cnc3c(N)ncnc32)cc1)N1CCc2nn(C)c(Cc3ccccc3)c2C1=O | binding | competition with immobilised ligand | 0.1 µM | 98 |
| O=C(NCCCN1CCOCC1)c1ccc(Nc2ncc(Cl)c(-c3ccc(Cl)s3)n2)cc1 | binding | competition with immobilised ligand | 1 µM | 100 |
| FC(F)(F)Oc1cccc(-c2cnc3ccc(-c4ccncc4)nn23)c1 | binding | competition with immobilised ligand | 5 µM | 71 |
| Cc1cnn2ncc(-c3ccnc(N(C)C)n3)c2c1 | binding |  | 1 µM | 79 |
| CC(=O)N1CCC(c2ccc(C(=O)NC3=NCCN3)cc2C(F)(F)F)CC1 | cell-free assay | competition with immobilised ligand | 1 µM | 98 |
| O=C(c1ccc(Nc2nccc(-c3cc4ccccc4s3)n2)cc1)N1CCC(N2CCCC2)CC1 | binding | competition with immobilised ligand | 1 µM | 100 |
| CS(=O)(=O)NCC[C@H](NC(=O)c1cncc2c1cnn2-c1ccc(F)cc1)c1ccnc(S(C)(=O)=O)c1 | cell-free assay | competition with immobilised ligand | 1 µM | 100 |
| CN(C)c1ncc(F)c(-c2cnn3ncccc23)n1 | binding |  | 1 µM | 100 |
| COc1ccc2c(c1)O[C@H](c1ccc(OC)c(OC)c1)C[C@@H]2NC(=O)C1(c2ccc3c(c2)OC(F)(F)O3)CC1 | cell-free assay | competition with immobilised ligand | 1 µM | 92 |
| CN(C)c1nccc(-c2cnn3ncccc23)n1 | binding |  | 1 µM | 100 |
